Source: ChEMBL document CHEMBL3856186, “Partial Activation and Inhibition of TRPV1 Channels by Evodiamine and Rutaecarpine, Two Major Components of the Fruits of Evodia rutaecarpa” (J Nat Prod, 2016)
Calls of active or inactive are those of the source. The calls are words filed in the database; no cut-off is given here.

Legend:
Format in all cases: cell-based
[1] = molecular target: Transient receptor potential cation channel subfamily V member 1 (Rattus norvegicus) (UniProt O35433); assay: Partial antagonist activity at rat TRPV1 expressed in HEK293 cells assessed as effect on capsaicin-induced inward current at 1 uM by whole-cell patch clamp method (reference value: -7 +/- 2.6 pA/pF)
Method in brief: (§1)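 HEK293 cells transiently expressing rat TRPV1 (EGFP cotransfected) were patched in whole-cell mode 1 day post-transfection. Cells were held at −60 mV in Ca2+-containing standard bath (pH 7.4) at ~25 °C. Capsaicin-evoked peak current amplitude was quantified. Sigmoidal curve fitting gave EC50 or IC50 values.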

[2] = molecular target: Transient receptor potential cation channel subfamily V member 1 (Rattus norvegicus) (UniProt O35433); assay: Agonist activity at rat TRPV1 channel expressed in HEK293 cells assessed as reversal potential at 10 uM and -60 mV holding potential by whole-cell patch-clamp method
Method in brief: (§2)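 Rat TRPV1 cDNA and an EGFP reporter were cotransfected into HEK293 cells, with recording 1 day later. Whole-cell voltage clamp was run at room temperature (~25 °C) in standard bath (2 mM CaCl2, pH 7.4) with a KCl/MgATP/EGTA pipette solution. Steps from −100 to +100 mV (100 ms) gave I–V curves. Agonist was applied until desensitization, and peak current was scored. EC50 came from a sigmoidal fit.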

[3] = molecular target: Transient receptor potential cation channel subfamily V member 1 (Rattus norvegicus) (UniProt O35433); assay: Partial antagonist activity at rat TRPV1 expressed in HEK293 cells assessed as effect on capsaicin-induced inward current at 1 uM by whole-cell patch clamp method (reference value: -431 +/- 43.1 pA/pF); method in brief: as §1
[4] = molecular target: Transient receptor potential cation channel subfamily V member 1 (Rattus norvegicus) (UniProt O35433); assay: (§3) Partial antagonist activity at rat TRPV1 expressed in HEK293 cells assessed as effect on capsaicin current density at 1 uM pretreated for 180 sec followed by capsaicin addition at -60 mV holding potential in presence of extracellular calcium by whole-cell patch-clamp method (reference value: -327.4 +/- 52.3 pA/pF); method in brief: as §1
[5] = molecular target: Transient receptor potential cation channel subfamily V member 1 (Rattus norvegicus) (UniProt O35433); assay: Partial antagonist activity at rat TRPV1 expressed in HEK293 cells assessed as effect on capsaicin-induced inward current at 0.6 uM by whole-cell patch clamp method (reference value: -7 +/- 2.6 pA/pF); method in brief: as §1
[6] = molecular target: Transient receptor potential cation channel subfamily V member 1 (Rattus norvegicus) (UniProt O35433); assay: Partial antagonist activity at rat TRPV1 expressed in HEK293 cells assessed as effect on capsaicin-induced inward current at 0.1 uM by whole-cell patch clamp method (reference value: -480.7 +/- 96.9 pA/pF); method in brief: as §1
[7] = molecular target: Transient receptor potential cation channel subfamily V member 1 (Rattus norvegicus) (UniProt O35433); assay: as §3, with “at 0.5” for “at 1”; method in brief: as §1
[8] = molecular target: Transient receptor potential cation channel subfamily V member 1 (Rattus norvegicus) (UniProt O35433); assay: as §3, with “at 10” for “at 1”; method in brief: as §1
[9] = molecular target: Transient receptor potential cation channel subfamily V member 1 (Rattus norvegicus) (UniProt O35433); assay: Agonist activity at rat TRPV1 channel expressed in HEK293 cells assessed as induction of inward current at 10 uM and -60 mV holding potential by whole-cell patch-clamp method; method in brief: as §2
[10] = molecular target: Transient receptor potential cation channel subfamily V member 1 (Rattus norvegicus) (UniProt O35433); assay: Partial antagonist activity at rat TRPV1 expressed in HEK293 cells assessed as effect on capsaicin-induced inward current at 10 uM by whole-cell patch clamp method; method in brief: as §1
[11] = molecular target: Transient receptor potential cation channel subfamily V member 1 (Rattus norvegicus) (UniProt O35433); assay: Partial antagonist activity at rat TRPV1 expressed in HEK293 cells assessed as effect on capsaicin-induced inward current at 0.1 uM by whole-cell patch clamp method (reference value: -431 +/- 43.1 pA/pF); method in brief: as §1
[12] = molecular target: Transient receptor potential cation channel subfamily V member 1 (Rattus norvegicus) (UniProt O35433); assay: Partial antagonist activity at rat TRPV1 expressed in HEK293 cells assessed as effect on capsaicin-induced inward current at 10 uM by whole-cell patch clamp method (reference value: -431 +/- 43.1 pA/pF); method in brief: as §1
[13] = molecular target: Transient receptor potential cation channel subfamily V member 1 (Rattus norvegicus) (UniProt O35433); assay: Partial antagonist activity at rat TRPV1 expressed in HEK293 cells assessed as effect on capsaicin-induced inward current at 0.1 uM by whole-cell patch clamp method (reference value: -7 +/- 2.6 pA/pF); method in brief: as §1
[14] = molecular target: Transient receptor potential cation channel subfamily V member 1 (Rattus norvegicus) (UniProt O35433); assay: Partial antagonist activity at rat TRPV1 expressed in HEK293 cells assessed as effect on capsaicin-induced inward current at 10 uM by whole-cell patch clamp method (reference value: -[…] +/- […] pA/pF)
[15] = molecular target: Transient receptor potential cation channel subfamily V member 1 (Rattus norvegicus) (UniProt O35433); assay: Partial antagonist activity at rat TRPV1 expressed in HEK293 cells assessed as effect on capsaicin-induced inward current at 1 uM by whole-cell patch clamp method (reference value: -151.2 +/- 33 pA/pF); method in brief: as §1
[16] = molecular target: Transient receptor potential cation channel subfamily V member 1 (Rattus norvegicus) (UniProt O35433); assay: Partial antagonist activity at rat TRPV1 expressed in HEK293 cells assessed as effect on capsaicin-induced inward current at 1 uM by whole-cell patch clamp method (reference value: -[…] +/- […] pA/pF)
[17] = molecular target: Transient receptor potential cation channel subfamily V member 1 (Rattus norvegicus) (UniProt O35433); assay: Partial antagonist activity at rat TRPV1 expressed in HEK293 cells assessed as effect on capsaicin-induced inward current at 0.6 uM by whole-cell patch clamp method (reference value: -431 +/- 43.1 pA/pF); method in brief: as §1
[18] = molecular target: Transient receptor potential cation channel subfamily V member 1 (Rattus norvegicus) (UniProt O35433); assay: as §3, with “at 0.1” for “at 1”; method in brief: as §1
[19] = molecular target: Transient receptor potential cation channel subfamily V member 1 (Rattus norvegicus) (UniProt O35433); assay: Partial antagonist activity at rat TRPV1 expressed in HEK293 cells assessed as effect on capsaicin-induced inward current at 10 uM by whole-cell patch clamp method (reference value: -480.7 +/- 96.9 pA/pF); method in brief: as §1
[20] = molecular target: Transient receptor potential cation channel subfamily V member 1 (Rattus norvegicus) (UniProt O35433); assay: Partial antagonist activity at rat TRPV1 expressed in HEK293 cells assessed as effect on capsaicin-induced inward current at 10 uM by whole-cell patch clamp method (reference value: -151.2 +/- 33 pA/pF); method in brief: as §1

Sequence of Transient receptor potential cation channel subfamily V member 1 (Rattus norvegicus) (O35433 whole entry): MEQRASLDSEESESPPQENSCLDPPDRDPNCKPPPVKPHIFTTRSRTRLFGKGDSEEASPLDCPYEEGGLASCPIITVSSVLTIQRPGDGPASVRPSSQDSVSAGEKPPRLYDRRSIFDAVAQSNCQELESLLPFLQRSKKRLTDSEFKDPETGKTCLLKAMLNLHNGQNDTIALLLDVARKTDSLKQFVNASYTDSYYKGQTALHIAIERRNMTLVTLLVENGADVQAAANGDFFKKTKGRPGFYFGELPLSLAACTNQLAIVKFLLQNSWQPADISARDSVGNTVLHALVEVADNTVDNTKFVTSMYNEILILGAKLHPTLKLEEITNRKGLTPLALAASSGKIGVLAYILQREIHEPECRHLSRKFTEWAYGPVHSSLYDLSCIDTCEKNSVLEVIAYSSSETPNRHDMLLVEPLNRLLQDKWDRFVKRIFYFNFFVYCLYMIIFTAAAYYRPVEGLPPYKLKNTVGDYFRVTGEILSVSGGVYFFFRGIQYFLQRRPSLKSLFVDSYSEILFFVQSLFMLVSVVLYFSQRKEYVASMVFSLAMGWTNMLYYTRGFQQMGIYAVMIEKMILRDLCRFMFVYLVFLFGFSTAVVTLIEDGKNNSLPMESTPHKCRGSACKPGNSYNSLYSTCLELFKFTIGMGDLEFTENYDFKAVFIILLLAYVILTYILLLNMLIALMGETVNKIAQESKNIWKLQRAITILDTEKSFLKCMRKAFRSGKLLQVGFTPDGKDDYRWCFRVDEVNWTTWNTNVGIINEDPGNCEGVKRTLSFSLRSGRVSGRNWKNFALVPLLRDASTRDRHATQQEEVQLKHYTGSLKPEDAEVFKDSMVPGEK

Activity [1]: -81.7 pA/pF | Activity [2]: 0 mV | Activity [3]: -260 pA/pF | Activity [4]: -132 pA/pF | Activity [5]: -35.9 pA/pF | Activity [6]: -416 pA/pF | Activity [7]: -143 pA/pF | Activity [8]: -60.3 pA/pF | Activity [9]: Active | Activity [10]: -439 pA/pF | Activity [11]: -390 pA/pF | Activity [12]: -237 pA/pF | Activity [13]: -6.4 pA/pF | Activity [14]: -393 pA/pF | Activity [15]: -75 pA/pF | Activity [16]: -370 pA/pF | Activity [17]: -328 pA/pF | Activity [18]: -243 pA/pF | Activity [19]: -256 pA/pF | Activity [20]: -172 pA/pF
SMILES: CN1c2ccccc2C(=O)N2CCc3c([nH]c4ccccc34)C21 (stereo not given)
